Laboratory results: ChEMBL document CHEMBL5226372, “Tuaimenals B-H, Merosesquiterpenes from the Irish Deep-Sea Soft Coral Duva florida with Bioactivity against Cervical Cancer Cell Lines” (J Nat Prod, 2023)
pEC50: −log10 of the molar value. Active and inactive are the calls of the source. The rule behind the calls is not given here.

What was measured:
[1] = system: Mycobacterium tuberculosis; assay: Antibacterial activity against Mycobacterium tuberculosis; assay type: functional, organism-based
C-33-A [2] = assay: Antiproliferative activity against HPV-negative human C-33-A cells assessed as inhibition of cell growth incubated for 48 hrs by WST-1 assay; assay type: functional, cell-based
Summary of the method: (§1)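 CaSki cells (RPMI 1640) and C33A cells (DMEM), passage <10, kept at 37 °C in 5% CO2. Cells were seeded at 1000–3000 per well to reach 50% confluency, then treated 48 h with serial dilutions from 200 to 2 μM in DMSO (N = 3). WST-1 was read after 2 h at 450/600 nm. Absorbances were normalized and EC50 came from nonlinear regression.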

Candida = assay: Antifungal activity against Candida; assay type: functional, organism-based
Human orthopneumovirus = assay: Antiviral activity against human respiratory syncytial virus; assay type: functional, organism-based
Acinetobacter baumannii = assay: Antibacterial activity against Acinetobacter baumannii; assay type: functional, organism-based
Enterococcus faecium = assay: Antibacterial activity against Enterococcus faecium; assay type: functional, organism-based
Enterobacter sp. = assay: Antibacterial activity against Enterobacter sp.; assay type: functional, organism-based
Staphylococcus aureus = assay: Antibacterial activity against Staphylococcus aureus; assay type: functional, organism-based
Klebsiella pneumoniae = assay: Antibacterial activity against Klebsiella pneumoniae; assay type: functional, organism-based
Ca-Ski [3] = assay: Antiproliferative activity against HPV-positive human Ca-Ski cells assessed as inhibition of cell growth incubated for 48 hrs by WST-1 assay; assay type: functional, cell-based
Summary of the method: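 CaSki cells were grown in RPMI 1640 with 10% FBS, kept below passage 10, at 37 °C and 5% CO2. They were seeded at 1000–3000 cells/well (about 50% confluence) and treated with 12 serial dilutions from 200 to 2 μM in DMSO (N = 3), with DMSO and 50 μM etoposide controls. After 48 h, 2 h WST-1 was read at 450/600 nm, normalized, and fitted by nonlinear regression.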

Pseudomonas aeruginosa = assay: Antibacterial activity against Pseudomonas aeruginosa; assay type: functional, organism-based
Ca-Ski [4] = assay: Antiproliferative activity against HPV-positive human Ca-Ski cells assessed as inhibition of cell growth at 50 uM incubated for 48 hrs by WST-1 assay; assay type: functional, cell-based
C-33-A [5] = assay: Antiproliferative activity against HPV-negative human C-33-A cells assessed as inhibition of cell growth at 50 uM incubated for 48 hrs by WST-1 assay; assay type: functional, cell-based
Summary of the method: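 C33A cells in DMEM, seeded at 1000–3000 per well and exposed to 50 μM etoposide as the positive control alongside a DMSO negative control (N = 3). Proliferation was read by WST-1 after 48 h treatment plus 2 h reagent incubation, at 450/600 nm. End-point absorbances were normalized.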

[6] = Selectivity ratio of EC50 for antiproliferative activity against HPV-positive human Ca-Ski cells to EC50 for antiproliferative activity against HPV-negative human C-33-A cells; assay type: functional; summary of the method: as §1

Structure (SMILES) | Activity [1] | pEC50 (C-33-A [2]) | Activity (Candida) | Activity (Human orthopneumovirus) | Activity (Acinetobacter baumannii) | Activity (Enterococcus faecium) | Activity (Enterobacter sp.) | Activity (Staphylococcus aureus) | Activity (Klebsiella pneumoniae) | pEC50 (Ca-Ski [3]) | Activity (Pseudomonas aeruginosa) | Activity (Ca-Ski [4]) | Activity (C-33-A [5]) | Ratio EC50 [6]
CC(C)=CCC/C(C)=C/CCC1(C)C=Cc2c(C=O)c(O)c(C)c(O)c2O1 (stereo not drawn) | inactive | 4.24 | inactive | inactive | inactive | inactive | inactive | inactive | inactive | 4.34 | inactive |  |  | 
CC(=O)Oc1cc(C)c(O)c2c1C=CC(C)(CC/C=C(\C)CCC=C(C)C)O2 (stereo not drawn) | inactive | 4.85 | inactive | inactive | inactive | inactive | inactive | inactive | inactive | 4.60 | inactive |  |  | 
CC(C)=CCC/C(C)=C/CC/C(C)=C/Cc1c(O)c(O)c(C)c(O)c1C=O | inactive | 4.85 | inactive | inactive | inactive | inactive | inactive | inactive | inactive | 4.64 | inactive |  |  | 
COc1cc([C@@H]2c3cc4c(cc3[C@@H](O[C@@H]3O[C@@H]5CO[C@@H](C)O[C@H]5[C@H](O)[C@H]3O)[C@H]3COC(=O)[C@H]23)OCO4)cc(OC)c1O |  |  |  |  |  |  |  |  |  |  |  | Active | Active | 
COc1cc(C)c(O)c2c1C=CC(C)(CC/C=C(\C)CCCC(C)(C)OC(C)=O)O2 (stereo not drawn) | inactive | 7.40 | inactive | inactive | inactive | inactive | inactive | inactive | inactive | 4.70 | inactive |  |  | 500
COc1cc(C)c(O)c2c1C=CC(C)(CC/C=C(\C)CCCC(C)(C)O)O2 (stereo not drawn) | inactive | 4.42 | inactive | inactive | inactive | inactive | inactive | inactive | inactive | 4.39 | inactive |  |  | 
